The source made the active and inactive calls. The rule behind the calls is not given here.
How the values were obtained:
Type in all cases: functional, organism-based
Pseudomonas aeruginosa [1] = assay: Inhibition of pyoverdin production in Pseudomonas aeruginosa
How it was run: (§1)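 Overnight nutrient broth cultures were pelleted, resuspended, grown to mid-log phase (OD600 0.3–0.5), and diluted to OD600 0.05. Cultures were exposed to compound in water at 50.00, 25.00, 10.00, 5.00, 2.50, 1.00, 0.10, 0.001 or zero final concentration, shaken 18 h at 37 C. Viable cells were counted, and the pellet OD600 was used to normalise pigment per bacterial OD unit.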

Pseudomonas aeruginosa [2] = assay: Inhibition of pyocyanin production in Pseudomonas aeruginosa; how it was run: as §1
Pseudomonas aeruginosa [3] = assay: Inhibition of pyocyanin production in Pseudomonas aeruginosa ATCC 9027; how it was run: as §1
Pseudomonas aeruginosa [4] = assay: Inhibition of pyoverdin production in Pseudomonas aeruginosa ATCC 9027; how it was run: as §1

CCOP(=O)(OCC)O/N=C(/C)c1cccc(C)c1
Activity (Pseudomonas aeruginosa [1]): inactive | Activity (Pseudomonas aeruginosa [2]): inactive

PHENYL MERCURIC NITRATE
IC50 (Pseudomonas aeruginosa [3]): 3.24 µM | IC50 (Pseudomonas aeruginosa [1]): 3.16 µM | IC50 (Pseudomonas aeruginosa [4]): 3.98 µM | IC50 (Pseudomonas aeruginosa [2]): 3.02 µM

triethylplumbyl 4-methylbenzenesulfonate
IC50 (Pseudomonas aeruginosa [3]): 0.158 µM | IC50 (Pseudomonas aeruginosa [1]): 0.355 µM | IC50 (Pseudomonas aeruginosa [4]): 0.794 µM | IC50 (Pseudomonas aeruginosa [2]): 0.282 µM

THIMEROSAL
IC50 (Pseudomonas aeruginosa [3]): 3.16 µM | IC50 (Pseudomonas aeruginosa [1]): 0.603 µM | IC50 (Pseudomonas aeruginosa [4]): 3.17 µM | IC50 (Pseudomonas aeruginosa [2]): 0.708 µM
